Measurements taken from ChEMBL document CHEMBL5244264, “Design, synthesis, and structure activity relationship (SAR) studies of novel imidazo[1,2-a] pyridine derivatives as Nek2 inhibitors” (Bioorg Med Chem, 2020).

Tests used:
Type in all cases: functional, cell-based
Bel-7402 = assay: Antitumor activity against human Bel-7402 cells assessed as inhibition of cell proliferation incubated for 72 hrs by MTT assay; settings: Bel-7402, 72 h
How it was run: (§1)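 Cells were exposed to a range of compound concentrations for 72 h at 37 °C. Proliferation was read by MTT assay, and IC50 values are reported.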

HCT-116 = assay: Antitumor activity against human HCT-116 cells assessed as inhibition of cell proliferation incubated for 72 hrs by MTT assay; settings: HCT-116, 72 h; how it was run: as §1
Hep 3B2 = assay: Antitumor activity against human Hep3B cells assessed as inhibition of cell proliferation incubated for 72 hrs by MTT assay; how it was run: as §1
MGC-803 = assay: Antitumor activity against human MGC-803 cells assessed as inhibition of cell proliferation incubated for 72 hrs by MTT assay; settings: MGC-803, 72 h

CN(C)CCn1cc(-c2ccn3c(-c4ccc(C(N)=O)c(OCc5cccc(F)c5)c4)cnc3c2)cn1
IC50 (Bel-7402): 6.37 µM | IC50 (HCT-116): 0.7 µM | IC50 (Hep 3B2): 1.07 µM | IC50 (MGC-803): 0.65 µM

COC(=O)c1sc(-c2cnc3cc(-c4cnn(CCN5CCCC5)c4)ccn23)cc1OC(C)c1ccccc1C(F)(F)F (stereo not given)
IC50 (MGC-803): 2.05 µM

COC(=O)c1sc(-c2cnc3cc(-c4cnn(C)c4)ccn23)cc1OC(C)c1cccc(F)c1 (stereo not given)
IC50 (MGC-803): > 30 µM

COC(=O)c1sc(-c2cnc3cc(-c4cnn(CCN5CCCCC5)c4)ccn23)cc1OC(C)c1ccccc1C(F)(F)F (stereo not given)
IC50 (MGC-803): 7.36 µM

COC(=O)c1sc(-c2cnc3cc(-c4cnn(C)c4)ccn23)cc1OC(C)c1ccccc1 (stereo not given)
IC50 (MGC-803): 9.18 µM

CC(Oc1cc(-c2cnc3cc(-c4cnn(C)c4)ccn23)sc1C(N)=O)c1ccccc1 (stereo not given)
IC50 (MGC-803): 2.98 µM

CC(Oc1cc(-c2cnc3cc(-c4cnn(CCN5CCOCC5)c4)ccn23)sc1C(N)=O)c1ccccc1C(F)(F)F (stereo not given)
IC50 (Bel-7402): 4.33 µM | IC50 (HCT-116): 0.36 µM | IC50 (Hep 3B2): 1.25 µM | IC50 (MGC-803): 0.044 µM

COC(=O)c1sc(-c2cnc3cc(-c4cnn(CCN5CCOCC5)c4)ccn23)cc1OC(C)c1ccccc1C(F)(F)F (stereo not given)
IC50 (MGC-803): 5.9 µM

COC(=O)c1sc(-c2cnc3cc(-c4cnn(C)c4)ccn23)cc1OC(C)c1ccccc1C(F)(F)F (stereo not given)
IC50 (MGC-803): 3.92 µM

COC(=O)c1sc(-c2cnc3cc(-c4cnn(CCN(C)C)c4)ccn23)cc1OC(C)c1cccc(F)c1 (stereo not given)
IC50 (MGC-803): 1.57 µM

CC(Oc1cc(-c2cnc3cc(-c4cnn(CCN(C)C)c4)ccn23)sc1C(N)=O)c1ccccc1 (stereo not given)
IC50 (MGC-803): 1.95 µM

CC(Oc1cc(-c2cnc3cc(-c4cnn(CCCN5CCN(C)CC5)c4)ccn23)sc1C(N)=O)c1ccccc1C(F)(F)F (stereo not given)
IC50 (Bel-7402): 5.99 µM | IC50 (HCT-116): 0.46 µM | IC50 (Hep 3B2): 1.18 µM | IC50 (MGC-803): 0.054 µM

CC(Oc1cc(-c2cnc3cc(-c4cnn(C5CCN(C(=O)OC(C)(C)C)CC5)c4)ccn23)sc1C(N)=O)c1ccccc1C(F)(F)F (stereo not given)
IC50 (MGC-803): 1.81 µM

COC(=O)c1sc(-c2cnc3cc(-c4cnn(C)c4)ccn23)cc1OC(C)c1cccc(C(F)(F)F)c1 (stereo not given)
IC50 (MGC-803): 17.3 µM

COC(=O)c1sc(-c2cnc3cc(-c4cnn(C5CCN(C(=O)OC(C)(C)C)C5)c4)ccn23)cc1OC(C)c1ccccc1C(F)(F)F (stereo not given)
IC50 (MGC-803): 20.3 µM

COC(=O)c1sc(-c2cnc3cc(-c4cnn(C5CCN(C(=O)OC(C)(C)C)CC5)c4)ccn23)cc1OC(C)c1ccccc1C(F)(F)F (stereo not given)
IC50 (MGC-803): 20.4 µM

COC(=O)c1sc(-c2cnc3cc(-c4cnn(CCN(C)C)c4)ccn23)cc1OC(C)c1cccc(C(F)(F)F)c1 (stereo not given)
IC50 (MGC-803): 4.71 µM

CC(Oc1cc(-c2cnc3cc(-c4cnn(CCN5CCCC5)c4)ccn23)sc1C(N)=O)c1ccccc1C(F)(F)F (stereo not given)
IC50 (MGC-803): 8.4 µM

COC(=O)c1sc(-c2cnc3cc(-c4cnn(CCN(C)C)c4)ccn23)cc1OC(C)c1ccccc1F (stereo not given)
IC50 (MGC-803): 2.47 µM

CC(Oc1cc(-c2cnc3cc(-c4cnn(CCN(C)C)c4)ccn23)sc1C(N)=O)c1cccc(F)c1 (stereo not given)
IC50 (MGC-803): 6.02 µM

CC(Oc1cc(-c2cnc3cc(-c4cnn(CCN(C)C)c4)ccn23)sc1C(N)=O)c1ccccc1F (stereo not given)
IC50 (MGC-803): 2.91 µM

CC(Oc1cc(-c2cnc3cc(-c4cnn(CCN5CCCCC5)c4)ccn23)sc1C(N)=O)c1ccccc1C(F)(F)F (stereo not given)
IC50 (MGC-803): 8.68 µM

COC(=O)c1sc(-c2cnc3cc(-c4cnn(CCCN5CCN(C)CC5)c4)ccn23)cc1OC(C)c1ccccc1C(F)(F)F (stereo not given)
IC50 (MGC-803): 3.76 µM

COC(=O)c1sc(-c2cnc3cc(-c4cnn(CCN(C)C)c4)ccn23)cc1OC(C)c1ccccc1C(F)(F)F (stereo not given)
IC50 (MGC-803): 0.32 µM

COC(=O)c1sc(-c2cnc3cc(-c4cnn(C)c4)ccn23)cc1OC(C)c1ccccc1F (stereo not given)
IC50 (MGC-803): 11.1 µM

CC(Oc1cc(-c2cnc3cc(-c4cnn(C)c4)ccn23)sc1C(N)=O)c1cccc(C(F)(F)F)c1 (stereo not given)
IC50 (MGC-803): 3.48 µM

CC(Oc1cc(-c2cnc3cc(-c4cnn(C)c4)ccn23)sc1C(N)=O)c1cccc(F)c1 (stereo not given)
IC50 (MGC-803): 16.4 µM

COC(=O)c1sc(-c2cnc3cc(-c4cnn(CC5CN(C(=O)OC(C)(C)C)C5)c4)ccn23)cc1OC(C)c1ccccc1C(F)(F)F (stereo not given)
IC50 (MGC-803): 19.3 µM

CC(Oc1cc(-c2cnc3cc(-c4cnn(C)c4)ccn23)sc1C(N)=O)c1ccccc1F (stereo not given)
IC50 (MGC-803): 3.52 µM

CC(Oc1cc(-c2cnc3cc(-c4cnn(CCN(C)C)c4)ccn23)sc1C(N)=O)c1cccc(C(F)(F)F)c1 (stereo not given)
IC50 (MGC-803): 6.81 µM

CC(Oc1cc(-c2cnc3cc(-c4cnn(CC5CN(C(=O)OC(C)(C)C)C5)c4)ccn23)sc1C(N)=O)c1ccccc1C(F)(F)F (stereo not given)
IC50 (Bel-7402): 10.4 µM | IC50 (HCT-116): 0.48 µM | IC50 (Hep 3B2): 1.25 µM | IC50 (MGC-803): 0.038 µM

COC(=O)c1sc(-c2cnc3cc(-c4cnn(CCN(C)C)c4)ccn23)cc1OC(C)c1ccccc1 (stereo not given)
IC50 (MGC-803): 1.29 µM

CC(Oc1cc(-c2cnc3cc(-c4cnn(C5CCN(C(=O)OC(C)(C)C)C5)c4)ccn23)sc1C(N)=O)c1ccccc1C(F)(F)F (stereo not given)
IC50 (MGC-803): 0.55 µM
